Assay results reported in ChEMBL document CHEMBL3751740, “New MKLP-2 inhibitors in the paprotrain series: Design, synthesis and biological evaluations” (Bioorg Med Chem, 2016).
Calls of active or inactive are those of the source. The calls are words filed in the database; no cut-off is given here.

Key:
Ovis aries [1] = species on record: Ovis aries; test: (§1) Inhibition of sheep brain tubulin polymerization by UV spectrophotometric analysis; parameters: concentration or dose not given beside the values
Procedure, shortened: (§2)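 Tubulin purified from sheep brain by two assembly/disassembly cycles, about 2–3 mg/mL in 0.1 M MES, 0.5 mM MgCl2, 1 mM EGTA, 1 mM GTP, pH 6.6. Compound in DMSO added at 0 °C, then moved to a 37 °C thermostated cell. Assembly followed by turbidity at 350 nm for a few min.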

KB [2] = test: Growth inhibition of human KB cells at 1 uM after 72 hrs by MTS assay; assay type: functional; settings: for inhibition of growth at 1 µM: read-out: GI
Procedure, shortened: (§3)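 KB cells were grown in DMEM with 25 mM glucose and 10% FCS at 37 °C, 5% CO2, and seeded at 500 cells/well. 24 h later, compound in DMSO (1% final) was added at 10 µM or 1 µM for 72 h; controls received DMSO alone. Runs were in duplicate. Viable cells were read with MTS at 490 nm.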

Ovis aries [3] = species on record: Ovis aries; test: Induction of sheep brain microtubule disassembly by UV spectrophotometric analysis
Procedure, shortened: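 Sheep brain tubulin, purified by two assembly/disassembly cycles and held in MES buffer with GTP at pH 6.6, was polymerized at 37 °C for 10 min. Compound was then added to the MTs at 0 °C and depolymerization was followed over the next few minutes by turbidity at 350 nm.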

KB [4] = test: Growth inhibition of human KB cells at 10 uM after 72 hrs by MTS assay; assay type: functional; settings: for inhibition of growth at 10 µM: read-out: GI; procedure, shortened: as §3
[5] = target: T1, Kinesin-like protein KIF20A (Homo sapiens, UniProt O95235); test: Inhibition of N-terminal MKLP2 (56 to 505 residues) ATPase basal activity isolated from human hepatocellular carcinoma cells by pyruvate kinase/lactate dehydrogenase enzyme linked assay
T1 sequence (O95235 whole entry): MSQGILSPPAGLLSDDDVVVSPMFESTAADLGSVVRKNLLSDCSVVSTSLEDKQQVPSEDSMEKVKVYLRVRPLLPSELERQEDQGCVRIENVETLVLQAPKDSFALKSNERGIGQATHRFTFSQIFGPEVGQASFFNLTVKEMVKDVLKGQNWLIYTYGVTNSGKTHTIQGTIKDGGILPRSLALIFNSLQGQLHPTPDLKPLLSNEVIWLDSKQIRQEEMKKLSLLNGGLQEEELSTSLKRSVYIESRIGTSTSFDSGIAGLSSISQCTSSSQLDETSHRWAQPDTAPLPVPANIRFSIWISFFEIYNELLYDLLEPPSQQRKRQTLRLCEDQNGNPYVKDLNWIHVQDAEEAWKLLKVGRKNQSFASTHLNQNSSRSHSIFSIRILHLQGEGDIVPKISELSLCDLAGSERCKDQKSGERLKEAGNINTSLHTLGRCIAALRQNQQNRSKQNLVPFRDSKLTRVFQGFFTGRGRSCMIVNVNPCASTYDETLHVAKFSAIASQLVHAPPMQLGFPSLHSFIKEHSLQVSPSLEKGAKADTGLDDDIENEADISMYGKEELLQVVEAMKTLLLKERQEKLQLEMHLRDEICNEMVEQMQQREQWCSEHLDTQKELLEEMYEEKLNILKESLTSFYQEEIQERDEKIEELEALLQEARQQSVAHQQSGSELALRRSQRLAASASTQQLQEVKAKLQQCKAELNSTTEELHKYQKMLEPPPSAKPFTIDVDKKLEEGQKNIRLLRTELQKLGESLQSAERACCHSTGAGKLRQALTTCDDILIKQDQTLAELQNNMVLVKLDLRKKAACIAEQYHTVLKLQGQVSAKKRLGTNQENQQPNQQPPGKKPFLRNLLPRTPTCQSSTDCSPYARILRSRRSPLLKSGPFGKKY

[6] = target: T1, Kinesin-like protein KIF20A; test: Inhibition of microtubule-stimulated N-terminal MKLP-2 (56 to 505 residues) ATPase activity isolated from human hepatocellular carcinoma cells by pyruvate kinase/lactate dehydrogenase enzyme linked assay
KB [7] = test: Growth inhibition of human KB cells after 72 hrs by MTS assay; assay type: functional
Ovis aries [8] = species on record: Ovis aries; test: Inhibition of sheep brain microtubule disassembly by UV spectrophotometric analysis; parameters: concentration or dose not given beside the values
[9] = as §1; parameters: species or system Ovis aries; procedure, shortened: as §2

SMILES	inhibition (Ovis aries [1]; concentration not given here) [%]	growth inhibition (GI) (KB [2])	Activity (Ovis aries [3])	inhibition of growth at 10 µM (KB [4]) [%]	IC50 [5]	IC50 [6]	GI50 (KB [7]) [µM]	inhibition (Ovis aries [1])	inhibition of growth at 1 µM (KB [2]) [%]	Activity (Ovis aries [8]) [%]	IC50 [9] [µM]	growth inhibition (GI) (KB [4])
N#C/C(=C\c1ccc(C(F)(F)F)cc1)c1c[nH]c2ccccc12	57	inactive	inactive	87	Not Active	Not Active	–	–	–	–	–	–
CC(=O)O[C@@]12CO[C@@H]1C[C@H](O)[C@@]1(C)C(=O)[C@H](O)C3=C(C)[C@@H](OC(=O)[C@H](O)[C@@H](NC(=O)OC(C)(C)C)c4ccccc4)C[C@@](O)([C@@H](OC(=O)c4ccccc4)[C@H]21)C3(C)C [DOCETAXEL ANHYDROUS]	–	–	–	–	Not Active	Not Active	0.00013	–	–	–	–	–
COc1ccc2[nH]c(C)c(/C(C#N)=C/c3cccnc3)c2c1	–	–	inactive	69	–	–	–	inactive	–	–	–	–
N#C/C(=C\c1cccnc1)c1c[nH]c2ncccc12	19	–	inactive	100	–	–	–	–	29	–	–	–
COc1cc(OC)c(/C=C(\C#N)c2c[nH]c3ccccc23)c(OC)c1	–	inactive	–	83	Not Active	Not Active	–	inactive	–	13	–	–
COc1ccc2[nH]cc(C(=O)/C(C#N)=C/c3cccnc3)c2c1	–	–	–	27	Not Active	Not Active	–	inactive	–	14	–	–
COc1cccc2c(/C(C#N)=C/c3cccnc3)c[nH]c12	–	inactive	inactive	85	Not Active	Not Active	–	inactive	–	–	–	–
COc1cccc(/C=C(\C#N)c2c[nH]c3ccccc23)c1OC	–	–	inactive	100	Not Active	Not Active	–	inactive	2	–	–	–
N#CC(Cc1cccnc1)c1c[nH]c2ccccc12 (stereo not given)	16	–	–	5	–	–	–	–	–	21	–	–
COc1ccc(/C=C(\C#N)c2c[nH]c3ccccc23)cc1OC	62	–	inactive	99	Not Active	Not Active	–	–	25	–	20	–
COc1ccc2[nH]cc(/C(=C/C#N)Cc3cccnc3)c2c1	33	–	inactive	–	Not Active	Not Active	–	–	–	–	–	inactive
COc1ccc2c(c1)c(/C(C#N)=C/c1cccnc1)cn2C(C)=O	–	–	inactive	74	Not Active	Not Active	–	inactive	–	–	–	–
COc1cccc(/C=C(\C#N)c2c[nH]c3ccccc23)c1	37	inactive	–	89	Not Active	Not Active	–	–	–	38	–	–
N#C/C(=C\c1ccc(F)cc1)c1c[nH]c2ccccc12	22	inactive	inactive	84	–	–	–	–	–	–	–	–
N#C/C(=C\c1cccnc1)c1c(-c2ccsc2)[nH]c2ccccc12	70	–	inactive	99	Not Active	Not Active	–	–	12	–	9.2	–
CC(=O)O[C@H]1C(=O)[C@@]2(C)[C@H]([C@H](OC(=O)c3ccccc3)[C@]3(O)C[C@H](OC(=O)[C@H](O)[C@@H](NC(=O)c4ccccc4)c4ccccc4)C(C)=C1C3(C)C)[C@]1(OC(C)=O)CO[C@@H]1C[C@@H]2O [PACLITAXEL]	–	–	–	–	Not Active	Not Active	0.001	–	–	–	1	–
COc1ccc2[nH]cc(/C(C#N)=C/C=C/c3cccnc3)c2c1	11	–	inactive	10	Not Active	Not Active	–	–	–	–	–	–
COc1cc(/C=C(\C#N)c2c[nH]c3ccccc23)cc(OC)c1OC	–	–	inactive	81	Not Active	Not Active	–	inactive	6	–	–	–
N#C/C(=C\c1cccnc1)c1c(-c2ccccc2)[nH]c2ccccc12	33	inactive	–	93	Not Active	Not Active	–	–	–	13	–	–
CSc1ccc(/C=C(\C#N)c2c[nH]c3ccccc23)cc1	–	inactive	inactive	98	Not Active	Not Active	–	inactive	–	–	–	–
N#C/C(=C\c1c[nH]c2ccccc12)c1cccnc1	45	–	inactive	23	–	–	–	–	–	–	–	–
COc1cc(/C=C(\C#N)c2c[nH]c3ccccc23)cc(OC)c1	31	–	–	96	–	–	–	–	31	11	–	–
N#C/C(=C\c1cccc(Cl)c1)c1c[nH]c2ccccc12	–	–	inactive	94	–	–	–	inactive	19	–	–	–
COc1cc(OC)c(OC)cc1/C=C(\C#N)c1c[nH]c2ccccc12	32	–	inactive	100	Not Active	Not Active	–	–	40	–	–	–
COc1ccc2[nH]cc(C(C#N)c3cccnc3)c2c1 (stereo not given)	–	–	inactive	45	Not Active	Not Active	–	inactive	–	–	–	–
N#C/C(=C\c1ccc(Cl)cc1)c1c[nH]c2ccccc12	13	–	inactive	78	–	–	–	–	–	–	–	–
COc1cc2c(c(OC)c1OC)-c1ccc(OC)c(=O)cc1[C@@H](NC(C)=O)CC2 [COLCHICINE]	–	–	–	–	Not Active	Not Active	0.0042	–	–	–	–	–
COc1ccc(/C=C(\C#N)c2c[nH]c3ccccc23)c(OC)c1	76	–	inactive	99	Not Active	Not Active	–	–	35	–	12	–
COc1ccc2c(c1)c(/C(C#N)=C/c1cccnc1)cn2C	53	–	–	33	Not Active	Not Active	–	–	–	15	115	–
COc1cc(/C=C(\C#N)c2c[nH]c3ccccc23)cc(OC)c1O	22	–	–	95	Not Active	Not Active	–	–	59	47	–	–
